The source of these data is ChEMBL document CHEMBL5653631, “A Potent and Selective ULK1 Inhibitor Suppresses Autophagy and Sensitizes Cancer Cells to Nutrient Stress” (iScience, 2018).

The target in experiment [1] is Epithelial discoidin domain-containing receptor 1 (Homo sapiens) (UniProt Q08345). Kind of experiment: Inhibition of human recombinant DDR1 at 40 nM in presence of ATP by radiometric assay relative to control.
Experiment [2] addresses Calcium/calmodulin-dependent protein kinase kinase 1 (Homo sapiens) (UniProt Q8N5S9). Nature of the experiment: Inhibition of human recombinant CaMKK1 at 40 nM related to control ULK1.
Experiment [3] deals with Serine/threonine-protein kinase mTOR (Homo sapiens) (UniProt P42345). Kind of experiment: Inhibition of human recombinant FRAP at 40 nM related to control ULK1.
In experiment [4] the target is T1, Inhibitor of nuclear factor kappa-B kinase subunit epsilon (Homo sapiens) (UniProt Q14164).
T1 sequence (whole entry): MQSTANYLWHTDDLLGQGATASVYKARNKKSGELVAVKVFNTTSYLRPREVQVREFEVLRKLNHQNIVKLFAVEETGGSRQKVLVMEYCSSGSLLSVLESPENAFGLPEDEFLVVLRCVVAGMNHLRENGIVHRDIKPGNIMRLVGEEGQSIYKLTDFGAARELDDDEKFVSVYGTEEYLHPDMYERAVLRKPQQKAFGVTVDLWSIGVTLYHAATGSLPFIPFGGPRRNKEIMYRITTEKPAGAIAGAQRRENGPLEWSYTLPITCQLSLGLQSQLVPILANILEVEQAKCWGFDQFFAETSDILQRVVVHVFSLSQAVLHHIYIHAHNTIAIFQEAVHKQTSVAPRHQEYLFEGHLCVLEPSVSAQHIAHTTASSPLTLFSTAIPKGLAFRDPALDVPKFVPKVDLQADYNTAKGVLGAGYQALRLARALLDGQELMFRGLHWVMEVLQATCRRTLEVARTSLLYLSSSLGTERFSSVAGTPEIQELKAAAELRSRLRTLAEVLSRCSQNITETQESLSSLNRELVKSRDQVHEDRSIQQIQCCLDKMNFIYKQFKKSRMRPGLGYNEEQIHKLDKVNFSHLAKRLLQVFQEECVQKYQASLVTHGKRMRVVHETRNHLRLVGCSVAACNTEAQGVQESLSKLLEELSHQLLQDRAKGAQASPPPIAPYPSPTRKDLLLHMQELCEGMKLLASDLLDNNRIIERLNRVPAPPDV
Kind of experiment: Inhibition of human recombinant IKKe at 40 nM related to control ULK1.

In experiment [5] the target is Dual specificity mitogen-activated protein kinase kinase 2 (Homo sapiens) (UniProt P36507). Kind of experiment: Inhibition of human recombinant MAP2K2 at 40 nM related to control ULK1.
Dual specificity mitogen-activated protein kinase kinase 2 (Homo sapiens), sequence (P36507 whole entry): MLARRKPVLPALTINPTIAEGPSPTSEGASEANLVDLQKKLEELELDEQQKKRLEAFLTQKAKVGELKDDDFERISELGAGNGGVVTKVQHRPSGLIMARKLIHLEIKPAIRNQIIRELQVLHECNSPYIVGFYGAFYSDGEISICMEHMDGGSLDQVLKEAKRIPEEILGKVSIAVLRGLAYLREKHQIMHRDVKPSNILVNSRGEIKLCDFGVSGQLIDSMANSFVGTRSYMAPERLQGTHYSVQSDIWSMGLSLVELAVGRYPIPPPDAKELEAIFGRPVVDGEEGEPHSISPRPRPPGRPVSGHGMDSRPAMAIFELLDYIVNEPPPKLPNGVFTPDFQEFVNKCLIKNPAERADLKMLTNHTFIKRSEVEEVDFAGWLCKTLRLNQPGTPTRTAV
The target of experiment [6] is Serine/threonine-protein kinase pim-3 (Homo sapiens) (UniProt Q86V86). Kind of experiment: Inhibition of human recombinant PIM3 at 40 nM related to control ULK1.
Experiment [7] deals with Serine/threonine-protein kinase WNK1 (Homo sapiens) (UniProt Q9H4A3). Nature of the experiment: Inhibition of human recombinant Wnk1 at 40 nM related to control ULK1.
Serine/threonine-protein kinase WNK1 (Homo sapiens), sequence (Q9H4A3 whole entry, looked up): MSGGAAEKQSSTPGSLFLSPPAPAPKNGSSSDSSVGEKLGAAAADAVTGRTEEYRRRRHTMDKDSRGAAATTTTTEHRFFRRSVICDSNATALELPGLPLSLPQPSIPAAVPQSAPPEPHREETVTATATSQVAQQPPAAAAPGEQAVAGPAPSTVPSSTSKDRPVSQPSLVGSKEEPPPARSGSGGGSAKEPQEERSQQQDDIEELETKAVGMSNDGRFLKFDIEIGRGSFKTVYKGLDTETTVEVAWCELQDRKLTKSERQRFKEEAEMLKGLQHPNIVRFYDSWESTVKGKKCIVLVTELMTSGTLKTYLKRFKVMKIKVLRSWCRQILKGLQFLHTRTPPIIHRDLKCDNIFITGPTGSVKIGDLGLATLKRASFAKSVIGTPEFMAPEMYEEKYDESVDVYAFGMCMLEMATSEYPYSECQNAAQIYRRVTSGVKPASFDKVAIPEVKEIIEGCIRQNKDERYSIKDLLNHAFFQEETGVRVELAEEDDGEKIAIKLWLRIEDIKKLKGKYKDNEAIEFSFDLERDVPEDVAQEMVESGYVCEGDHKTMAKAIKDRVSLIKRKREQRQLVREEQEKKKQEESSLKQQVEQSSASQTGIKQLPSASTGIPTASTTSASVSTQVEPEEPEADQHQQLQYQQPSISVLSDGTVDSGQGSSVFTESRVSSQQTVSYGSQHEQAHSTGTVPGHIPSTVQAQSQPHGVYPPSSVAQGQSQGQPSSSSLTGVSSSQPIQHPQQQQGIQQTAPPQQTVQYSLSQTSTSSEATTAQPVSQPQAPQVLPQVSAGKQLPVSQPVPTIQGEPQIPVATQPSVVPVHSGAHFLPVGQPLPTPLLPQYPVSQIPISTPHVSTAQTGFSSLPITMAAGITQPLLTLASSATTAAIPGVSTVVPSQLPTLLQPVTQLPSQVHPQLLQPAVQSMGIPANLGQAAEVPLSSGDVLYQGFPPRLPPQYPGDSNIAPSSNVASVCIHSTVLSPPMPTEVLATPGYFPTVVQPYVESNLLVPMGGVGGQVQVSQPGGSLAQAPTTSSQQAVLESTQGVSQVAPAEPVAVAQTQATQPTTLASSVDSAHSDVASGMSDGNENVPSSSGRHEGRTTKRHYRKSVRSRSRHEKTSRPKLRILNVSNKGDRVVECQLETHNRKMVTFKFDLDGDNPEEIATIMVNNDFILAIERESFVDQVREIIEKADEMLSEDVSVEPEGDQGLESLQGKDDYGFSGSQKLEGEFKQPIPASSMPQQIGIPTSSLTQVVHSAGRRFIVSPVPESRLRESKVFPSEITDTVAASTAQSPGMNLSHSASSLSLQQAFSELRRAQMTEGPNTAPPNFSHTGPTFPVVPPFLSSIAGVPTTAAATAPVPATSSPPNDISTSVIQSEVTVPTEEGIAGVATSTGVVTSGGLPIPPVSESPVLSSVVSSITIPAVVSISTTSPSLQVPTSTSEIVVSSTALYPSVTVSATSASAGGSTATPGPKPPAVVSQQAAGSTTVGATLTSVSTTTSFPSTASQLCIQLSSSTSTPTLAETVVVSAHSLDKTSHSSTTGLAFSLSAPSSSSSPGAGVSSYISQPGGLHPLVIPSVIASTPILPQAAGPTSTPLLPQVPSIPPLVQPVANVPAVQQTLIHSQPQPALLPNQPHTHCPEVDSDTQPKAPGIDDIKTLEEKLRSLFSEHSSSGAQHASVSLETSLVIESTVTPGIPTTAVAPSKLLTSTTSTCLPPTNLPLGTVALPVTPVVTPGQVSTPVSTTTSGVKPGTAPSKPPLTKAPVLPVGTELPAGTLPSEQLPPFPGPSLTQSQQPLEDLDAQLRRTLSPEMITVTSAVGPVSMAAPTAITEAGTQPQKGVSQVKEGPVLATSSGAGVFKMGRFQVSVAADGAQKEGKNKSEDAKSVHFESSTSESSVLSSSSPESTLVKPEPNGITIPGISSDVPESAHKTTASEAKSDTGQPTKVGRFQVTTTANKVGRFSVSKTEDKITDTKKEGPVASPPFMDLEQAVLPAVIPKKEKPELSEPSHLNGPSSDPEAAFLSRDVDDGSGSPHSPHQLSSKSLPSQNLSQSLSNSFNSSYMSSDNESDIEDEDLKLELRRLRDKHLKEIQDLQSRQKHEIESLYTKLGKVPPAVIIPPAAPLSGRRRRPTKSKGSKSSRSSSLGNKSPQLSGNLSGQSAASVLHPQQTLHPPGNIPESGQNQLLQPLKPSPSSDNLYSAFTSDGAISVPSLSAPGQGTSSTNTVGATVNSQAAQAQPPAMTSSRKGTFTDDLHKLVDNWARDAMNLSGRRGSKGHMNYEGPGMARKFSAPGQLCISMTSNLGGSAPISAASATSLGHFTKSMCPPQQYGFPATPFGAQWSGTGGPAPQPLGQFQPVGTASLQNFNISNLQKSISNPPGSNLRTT
In experiment [8] the target is Fibroblast growth factor receptor 2 (Homo sapiens) (UniProt P21802). Nature of the experiment: Inhibition of human recombinant FGFR2 at 500 nM in presence of ATP by radiometric assay relative to control.
Fibroblast growth factor receptor 2 (Homo sapiens), sequence (P21802 22-821 limits assumed): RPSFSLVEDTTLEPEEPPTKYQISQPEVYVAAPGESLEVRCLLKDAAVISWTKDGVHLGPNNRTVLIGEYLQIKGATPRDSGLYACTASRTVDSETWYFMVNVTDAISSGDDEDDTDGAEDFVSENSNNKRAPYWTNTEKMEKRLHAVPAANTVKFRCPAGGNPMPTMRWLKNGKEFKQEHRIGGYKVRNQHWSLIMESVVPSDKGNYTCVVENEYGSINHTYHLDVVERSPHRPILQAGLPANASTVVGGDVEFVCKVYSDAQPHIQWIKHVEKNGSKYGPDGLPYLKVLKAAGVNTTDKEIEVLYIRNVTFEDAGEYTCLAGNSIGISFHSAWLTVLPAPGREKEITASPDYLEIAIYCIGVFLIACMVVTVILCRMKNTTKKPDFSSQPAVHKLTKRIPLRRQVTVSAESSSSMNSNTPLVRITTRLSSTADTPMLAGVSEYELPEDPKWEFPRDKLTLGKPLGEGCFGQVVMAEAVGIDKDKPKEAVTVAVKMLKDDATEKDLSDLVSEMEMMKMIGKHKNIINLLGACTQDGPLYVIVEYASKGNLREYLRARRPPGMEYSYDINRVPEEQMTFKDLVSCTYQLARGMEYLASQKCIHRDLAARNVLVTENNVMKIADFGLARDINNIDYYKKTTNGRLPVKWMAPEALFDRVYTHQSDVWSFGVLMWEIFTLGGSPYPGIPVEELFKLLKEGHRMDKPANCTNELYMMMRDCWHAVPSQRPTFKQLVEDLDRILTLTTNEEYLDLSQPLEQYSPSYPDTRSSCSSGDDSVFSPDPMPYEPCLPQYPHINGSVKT
Experiment [9] deals with T2, Serine/threonine-protein kinase ULK3 (Homo sapiens) (UniProt Q6PHR2).
T2 sequence (whole entry): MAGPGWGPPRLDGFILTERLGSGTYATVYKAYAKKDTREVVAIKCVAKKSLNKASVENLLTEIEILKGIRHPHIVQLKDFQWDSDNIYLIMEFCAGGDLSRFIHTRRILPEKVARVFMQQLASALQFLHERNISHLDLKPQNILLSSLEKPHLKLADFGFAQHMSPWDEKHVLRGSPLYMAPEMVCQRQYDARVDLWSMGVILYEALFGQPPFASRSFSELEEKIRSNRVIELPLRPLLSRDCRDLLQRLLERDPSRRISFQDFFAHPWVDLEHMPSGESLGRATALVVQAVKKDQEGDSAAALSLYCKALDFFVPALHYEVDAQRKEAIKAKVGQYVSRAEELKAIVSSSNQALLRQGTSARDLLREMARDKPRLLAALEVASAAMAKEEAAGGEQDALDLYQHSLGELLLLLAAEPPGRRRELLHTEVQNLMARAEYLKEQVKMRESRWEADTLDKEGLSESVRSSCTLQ
Kind of experiment: Inhibition of human recombinant ULK3 at 500 nM in presence of ATP by radiometric assay relative to control.

In experiment [10] the target is Serine-protein kinase ATM (Homo sapiens) (UniProt Q13315). Kind of experiment: Inhibition of human recombinant ATM at 15 nM in presence of ATP by radiometric assay relative to control. The essentials: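 Panel of 327 recombinant human kinases, each assayed in vitro by radiometric activity assay in duplicate at a single inhibitor concentration per compound, chosen with reference to its ULK1 inhibition. Activity remaining was expressed as percent of vehicle control, and percent inhibition was calculated as 100 minus percent activity remaining.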

For experiment [11], the target named is T3, Serine/threonine-protein kinase Nek11 (Homo sapiens) (UniProt Q8NG66).
T3 sequence (whole entry): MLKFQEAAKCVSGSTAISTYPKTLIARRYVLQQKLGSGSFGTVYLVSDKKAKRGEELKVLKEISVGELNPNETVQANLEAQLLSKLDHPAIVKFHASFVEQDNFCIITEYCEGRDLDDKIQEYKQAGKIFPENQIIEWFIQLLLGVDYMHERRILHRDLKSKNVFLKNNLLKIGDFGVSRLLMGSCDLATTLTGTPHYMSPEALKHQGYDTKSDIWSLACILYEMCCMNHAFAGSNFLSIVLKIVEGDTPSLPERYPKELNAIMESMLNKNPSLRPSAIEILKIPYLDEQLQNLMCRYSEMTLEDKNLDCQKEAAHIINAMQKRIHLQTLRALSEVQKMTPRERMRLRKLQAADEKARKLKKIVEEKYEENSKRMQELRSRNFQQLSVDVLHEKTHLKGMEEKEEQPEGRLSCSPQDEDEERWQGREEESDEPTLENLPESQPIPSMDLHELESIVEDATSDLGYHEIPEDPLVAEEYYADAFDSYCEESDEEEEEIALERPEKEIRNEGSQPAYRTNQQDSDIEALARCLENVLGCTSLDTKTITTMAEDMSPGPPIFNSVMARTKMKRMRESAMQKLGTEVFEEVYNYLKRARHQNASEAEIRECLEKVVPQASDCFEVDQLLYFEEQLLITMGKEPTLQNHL
Kind of experiment: Inhibition of human recombinant NEK11 at 15 nM in presence of ATP by radiometric assay relative to control.

In experiment [12] the target is Cyclin-dependent kinase 9 (Homo sapiens) (UniProt P50750). Nature of the experiment: Inhibition of human recombinant CDK9 at 15 nM related to control ULK1.
Cyclin-dependent kinase 9 (Homo sapiens), sequence (P50750 whole entry): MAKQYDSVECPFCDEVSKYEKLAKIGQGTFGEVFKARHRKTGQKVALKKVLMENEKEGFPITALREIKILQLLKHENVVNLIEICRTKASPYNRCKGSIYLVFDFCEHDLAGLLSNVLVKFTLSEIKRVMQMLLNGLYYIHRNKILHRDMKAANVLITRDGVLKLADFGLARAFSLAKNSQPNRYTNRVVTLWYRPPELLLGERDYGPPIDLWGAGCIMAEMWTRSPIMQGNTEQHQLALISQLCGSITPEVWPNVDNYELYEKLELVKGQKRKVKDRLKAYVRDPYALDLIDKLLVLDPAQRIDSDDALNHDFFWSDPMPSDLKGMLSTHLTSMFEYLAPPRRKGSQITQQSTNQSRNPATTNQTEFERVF
Experiment [13] has as its target T2, Serine/threonine-protein kinase ULK3 (Homo sapiens). Nature of the experiment: Inhibition of human recombinant ULK3 at 15 nM related to control ULK1.

Calcium/calmodulin-dependent protein kinase kinase 1 (Homo sapiens), sequence (Q8N5S9 whole entry, looked up): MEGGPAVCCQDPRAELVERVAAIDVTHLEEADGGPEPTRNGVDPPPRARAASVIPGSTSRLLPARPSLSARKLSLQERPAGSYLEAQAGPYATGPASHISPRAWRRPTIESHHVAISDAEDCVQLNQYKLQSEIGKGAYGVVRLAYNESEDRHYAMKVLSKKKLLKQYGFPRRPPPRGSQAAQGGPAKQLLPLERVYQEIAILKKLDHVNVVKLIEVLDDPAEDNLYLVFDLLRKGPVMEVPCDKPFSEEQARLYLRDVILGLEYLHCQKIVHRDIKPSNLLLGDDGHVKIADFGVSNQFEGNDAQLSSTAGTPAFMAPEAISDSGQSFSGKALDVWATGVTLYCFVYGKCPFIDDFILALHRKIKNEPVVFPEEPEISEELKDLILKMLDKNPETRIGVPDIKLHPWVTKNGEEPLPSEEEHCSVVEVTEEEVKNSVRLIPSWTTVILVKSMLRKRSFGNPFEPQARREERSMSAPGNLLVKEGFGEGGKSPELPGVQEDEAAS

One may read the inhibition as the change of the read-out against control, counted positive when it falls. Consider `O=C(N[C@@H](C1CC1)C(F)(F)F)c1cc(-c2cnn3cc(-c4ccc(F)cc4)cnc23)cs1`, for which the inhibition in experiment [1] was 18%. Besides, the fold change (FC) was 0 in experiment [2]; 0 in experiment [3]; 0.41 in [4]; 0 in experiment [5]; 0 in [6]; 0.16 in experiment [7].
With `CNC(=O)c1ccccc1Oc1nc(Nc2cc(OC)c(OC)c(OC)c2)ncc1Br`, the inhibition amounted to 21% in [8] and 84% in experiment [9].
`CC(C)[C@H](NC(=O)c1cc(-c2cnn3cc(-c4ccc(OCCN5CCCCC5)cc4)cnc23)cs1)C(F)(F)F`: the inhibition in experiment [10] worked out at 6%; in [11], 0%. The fold change (FC) was determined as 0 in experiment [12] and 0.45 in experiment [13].
